Screening data (PubChem BioAssay)
Compounds with a hit are over-represented: about 5.8% of the library has one in this group of screens.
KDM4C inh: blocks human GASC-1 (KDM4C) demethylase activity. Q9H3R0. GST-KDM4C 2-372, H3K9me3 peptide, LANCE TR-FRET. inhibition, % at 12.5 µM. 0.15% of 96,000 active. AID 720574;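 active means mean replicate inhibition above about 25%, with at least 55% of replicates also reaching it, limit read from the data, passing the limit was not always enough; inconclusive means only one of those two conditions met; inactive means neither condition met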
Target sequence (Q9H3R0 2-372 limits assumed): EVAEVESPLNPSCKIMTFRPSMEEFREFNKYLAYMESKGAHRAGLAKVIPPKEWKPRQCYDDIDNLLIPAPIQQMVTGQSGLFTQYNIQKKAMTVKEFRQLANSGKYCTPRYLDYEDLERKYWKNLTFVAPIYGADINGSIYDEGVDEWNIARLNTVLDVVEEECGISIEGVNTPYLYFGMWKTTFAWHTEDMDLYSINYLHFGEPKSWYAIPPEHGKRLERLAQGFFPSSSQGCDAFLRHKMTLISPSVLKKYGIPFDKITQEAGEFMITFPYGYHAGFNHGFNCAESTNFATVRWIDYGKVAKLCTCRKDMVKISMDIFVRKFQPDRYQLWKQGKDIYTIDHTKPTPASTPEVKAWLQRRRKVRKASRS
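Material: N-terminal GST-fused human GASC-1 (KDM4C) fragment, residues 2-372. Input: 10 nM enzyme. Incubation: enzyme reaction 30 min, then detection 60 min, both room temperature. Doses: one test concentration per compound. Read-out basis: inhibition from TR-FRET ratio decrease. Detection: LANCE TR-FRET, excitation 340 nm, emissions 618 and 671 nm.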
T cruzi growth-1: blocks T. cruzi growth in NIH3T3 culture; 5.9% of 77,000 active; T. cruzi beta-gal in NIH3T3, GalScreen luminescence, 90 h; inhibition, % at 8.34 µM;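 active means mean inhibition above about 93%, with at least 55% of replicates each passing it, limit read from the data, passing the limit was not always enough; inconclusive means only one of those two conditions holds; inactive means neither condition holds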
Pf Dd2 inh: blocks growth of Plasmodium falciparum Dd2 parasites; P. falciparum Dd2 growth, SYBR Green, 72 h; stronger effect = lower value; activity change, % at 10 µM; 2.3% of 94,000 active; AID 1159554; in the data active means activity change below about -80%; inconclusive means no clear call, values can overlap the other calls
IDH1 R132H inh: IDH1 R132H (human) inhibition. O75874. IDH1 R132H reductase, diaphorase/resazurin fluorescence, 60 min. inhibition, % at 10 µM. 0.18% of 70,000 active; in the data active means inhibition above about 34%; inconclusive means no clear call, values can overlap the other calls; inactive means below about 11%
Target sequence (O75874 whole entry R132H): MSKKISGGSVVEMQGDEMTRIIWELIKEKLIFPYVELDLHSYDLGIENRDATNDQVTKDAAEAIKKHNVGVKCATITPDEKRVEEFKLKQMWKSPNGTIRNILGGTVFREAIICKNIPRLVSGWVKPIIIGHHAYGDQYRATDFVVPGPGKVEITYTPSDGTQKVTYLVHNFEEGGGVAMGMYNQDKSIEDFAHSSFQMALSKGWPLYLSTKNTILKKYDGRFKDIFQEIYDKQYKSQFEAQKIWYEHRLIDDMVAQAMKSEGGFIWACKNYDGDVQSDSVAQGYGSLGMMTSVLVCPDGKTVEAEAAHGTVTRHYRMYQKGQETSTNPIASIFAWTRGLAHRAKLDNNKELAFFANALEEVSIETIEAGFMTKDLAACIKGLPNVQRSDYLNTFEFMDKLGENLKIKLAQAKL
T cruzi growth-2: inhibitors of T. cruzi proliferation. shares compounds with T cruzi growth-1. inhibition, % at 8.35 µM. 72% of 5,600 active. T. cruzi beta-gal in NIH3T3, GalScreen luminescence, 90 h;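 active means mean replicate inhibition above about 95% and at least 55% of replicates individually reaching it, limit read from the data; inconclusive means only one of the two criteria is met; inactive means neither criterion is met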
T cruzi growth-3: inhibitors of T. cruzi proliferation; T. cruzi beta-gal in NIH3T3, GalScreen luminescence, 90 h; inhibition, % at 2.09 µM; shares compounds with T cruzi growth-1; 21% of 5,600 active; AID 651740;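 active means mean inhibition above about 95%, with at least 55% of replicates also reaching it, limit read from the data; inconclusive means meets just one of the two conditions; inactive means meets neither condition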
NIH3T3 tox: cytotoxicity in mouse NIH/3T3 fibroblasts. 14% of 5,600 active. shares compounds with T cruzi growth-1. NIH/3T3 viability, CellTiter-Glo ATP luminescence, 90 h. cytotoxicity (signal decrease), % at 8.35 µM;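 active means mean signal decrease across replicates above about 35% based on untreated-well scatter, with enough replicates individually passing, limit read from the data; inconclusive means no rule stated though some were filed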
NIH3T3 tox 2: NIH/3T3 (mouse) viability loss; NIH/3T3 viability, CellTiter-Glo ATP luminescence, 90 h; AID 651744; 56% of 5,600 active; shares compounds with T cruzi growth-1; inhibition, % at 24.9 µM;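 active means mean loss of cell viability signal at or above a set limit, and enough replicates individually reaching it; inconclusive means meets only the mean limit or only the replicate share; inactive means meets neither condition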
Large screens that a line does not name were inactive (follow-up assays come after a bar, where shown).

O=C(Nc1ccc(F)cc1)N[C@H]1CC[C@H](CC(=O)N2CCOCC2)O[C@@H]1CO	none
CCS(=O)(=O)N1CCCCN2[C@@H](CO)[C@H](c3ccc(-c4ccccc4F)cc3)[C@@H]2C1	T cruzi growth-1 inconclusive (no result: IDH1 R132H inh) | T cruzi growth-2 104 | T cruzi growth-3 inactive | NIH3T3 tox inactive | NIH3T3 tox 2 42
C[C@H](CO)N1C[C@H](C)[C@@H](CN(C)CC2CC2)Oc2c(NC(=O)c3ccncc3)cccc2C1=O	T cruzi growth-1 102 (no result: KDM4C inh) | T cruzi growth-2 inactive | T cruzi growth-3 inactive | NIH3T3 tox inactive | NIH3T3 tox 2 inconclusive
C[C@@H]1CN([C@@H](C)CO)S(=O)(=O)c2ccc(C#Cc3ccccc3)cc2O[C@@H]1CN(C)C(=O)Nc1ccc2c(c1)OCO2	T cruzi growth-1 131, Pf Dd2 inh inconclusive | T cruzi growth-2 107 | T cruzi growth-3 inconclusive | NIH3T3 tox inactive | NIH3T3 tox 2 30
C[C@@H]1CN([C@@H](C)CO)S(=O)(=O)c2ccc(C#CCN(C)C)cc2O[C@H]1CN(C)C(=O)CC1CC1	T cruzi growth-1 inconclusive | T cruzi growth-2 97 | T cruzi growth-3 inactive | NIH3T3 tox inactive | NIH3T3 tox 2 inactive
CC(C)C#Cc1ccc2c(c1)O[C@@H](CN(C)Cc1cccnc1)[C@H](C)CN([C@H](C)CO)S2(=O)=O	T cruzi growth-1 100 (no result: IDH1 R132H inh) | T cruzi growth-2 99 | T cruzi growth-3 inactive | NIH3T3 tox 40 | NIH3T3 tox 2 106
N#C[C@H]1[C@H](c2ccc(C#Cc3ccccc3F)cc2)[C@@H](CO)N1C(=O)c1cccnc1	T cruzi growth-1 inconclusive (no result: IDH1 R132H inh) | T cruzi growth-2 105 | T cruzi growth-3 inactive | NIH3T3 tox inactive | NIH3T3 tox 2 inactive
O=C(C[C@@H]1CC[C@@H]2[C@H](COC[C@@H](O)CN2C(=O)Nc2cccc(Cl)c2)O1)NCc1ccccc1F	T cruzi growth-1 123 (no result: IDH1 R132H inh) | T cruzi growth-2 97 | T cruzi growth-3 inactive | NIH3T3 tox inactive | NIH3T3 tox 2 38
C[C@@H]1CN([C@H](C)CO)C(=O)c2cc(NC(=O)Nc3ccc4c(c3)OCO4)ccc2O[C@H]1CN(C)Cc1ccccc1	none (no result: KDM4C inh, IDH1 R132H inh)
CN(C)C(=O)c1cccc(-c2ccc([C@@H]3[C@H](CO)N4CCCCN(C(=O)C5CCC5)C[C@@H]34)cc2)c1	T cruzi growth-1 104 (no result: IDH1 R132H inh) | T cruzi growth-2 inactive | T cruzi growth-3 inactive | NIH3T3 tox inactive | NIH3T3 tox 2 inactive
COc1ccc2c3c([nH]c2c1)[C@H](CO)N(C(=O)C1CCC1)CC31CCN(C(=O)c2ccncc2)CC1	none (no result: T cruzi growth-1, IDH1 R132H inh)
C[C@@H]1CN([C@H](C)CO)C(=O)c2cc(NS(=O)(=O)c3cn(C)cn3)ccc2O[C@H]1CN(C)C(=O)Nc1ccc2c(c1)OCO2	none
CNc1nc(SC(C)C(=O)OC)nc(N2CCOCC2)n1 (stereo unspecified)	none (no result: KDM4C inh, T cruzi growth-1, Pf Dd2 inh)
O=C(Nc1ccc2c(c1)[C@@H]1C[C@H](CC(=O)N3CCc4ccccc4C3)O[C@@H](CO)[C@@H]1O2)Nc1ccccc1F	none (no result: T cruzi growth-1)
C[C@H](CO)N1C[C@H](C)[C@H](CN(C)S(=O)(=O)c2cccs2)OCCCC[C@H](C)Oc2ccc(NS(=O)(=O)c3ccccc3)cc2C1=O	none (no result: T cruzi growth-1)
CCCN(C)C[C@@H]1Oc2cc(C#Cc3ccc(F)cc3)ccc2S(=O)(=O)N([C@@H](C)CO)C[C@@H]1C	T cruzi growth-1 85 | T cruzi growth-2 109 | T cruzi growth-3 inconclusive | NIH3T3 tox inconclusive | NIH3T3 tox 2 106
CN1c2ccc(-c3ccccc3F)cc2[C@H]2[C@H](CCN2C(=O)c2cccc(F)c2)[C@H]1CO	T cruzi growth-1 inconclusive (no result: IDH1 R132H inh) | T cruzi growth-2 107 | T cruzi growth-3 inactive | NIH3T3 tox inactive | NIH3T3 tox 2 103
C[C@H](CO)N1C[C@H](C)[C@@H](CN(C)C)OCc2ccccc2-c2c(n(C)c3ccccc23)C1=O	T cruzi growth-1 inconclusive | T cruzi growth-2 inactive | T cruzi growth-3 inactive | NIH3T3 tox inactive | NIH3T3 tox 2 inactive
COc1ccc(CN(C)C[C@H]2Oc3ccc(NS(=O)(=O)c4ccc(OC)cc4)cc3CC(=O)N([C@H](C)CO)C[C@@H]2C)cc1	none (no result: T cruzi growth-1)
COc1cccc(-c2ccc([C@@H]3[C@@H](CO)N4CCCCN(CC5CCOCC5)C[C@@H]34)cc2)c1	T cruzi growth-1 98 (no result: KDM4C inh, IDH1 R132H inh) | T cruzi growth-2 99 | T cruzi growth-3 inactive | NIH3T3 tox inactive | NIH3T3 tox 2 54
Cc1ccc(S(=O)(=O)N[C@H]2CC[C@H](CCn3cc(C4CCCCC4)nn3)O[C@@H]2CO)cc1	none
C[C@@H]1CN([C@@H](C)CO)C(=O)Cc2cc(NC(=O)Cc3cn(C)c4ccccc34)ccc2O[C@@H]1CN(C)Cc1ccc(Cl)c(Cl)c1	none (no result: IDH1 R132H inh)
C[C@H]1CN([C@@H](C)CO)S(=O)(=O)c2ccc(C3=CCCCC3)cc2O[C@@H]1CN(C)C(=O)Nc1ccc2c(c1)OCO2	none (no result: T cruzi growth-1)
C[C@@H]1CCCCO[C@H](CN(C)C(=O)C2CCCCC2)[C@H](C)CN([C@H](C)CO)C(=O)c2cc(NC(=O)Nc3cccc4ccccc34)ccc2O1	T cruzi growth-1 117, Pf Dd2 inh -90 (no result: IDH1 R132H inh) | T cruzi growth-2 105 | T cruzi growth-3 113 | NIH3T3 tox inactive | NIH3T3 tox 2 inactive
C[C@@H]1CN([C@@H](C)CO)C(=O)c2cc(NC(=O)c3ccncc3)ccc2O[C@@H]1CN(C)Cc1ccc(C(=O)O)cc1	none (no result: IDH1 R132H inh)
COc1ccc(S(=O)(=O)Nc2ccc3c(c2)C(=O)N([C@@H](C)CO)C[C@@H](C)[C@H](CN(C)Cc2ccc4c(c2)OCO4)OCCCC[C@H](C)O3)cc1	T cruzi growth-1 100 | T cruzi growth-2 109 | T cruzi growth-3 inactive | NIH3T3 tox inactive | NIH3T3 tox 2 65
O=C(Nc1ccc2c(c1)[C@@H]1C[C@H](CC(=O)N3CCOCC3)O[C@@H](CO)[C@@H]1O2)c1cccnc1	none
O=C(C[C@H]1CC[C@H]2[C@@H](COC[C@H](O)CN2Cc2cc(F)ccc2F)O1)NCc1ccc(Cl)cc1	T cruzi growth-1 inconclusive (no result: IDH1 R132H inh) | T cruzi growth-2 inactive | T cruzi growth-3 inactive | NIH3T3 tox inactive | NIH3T3 tox 2 inactive
CCCC#Cc1ccc2c(c1)O[C@@H](CN(C)C(=O)c1ccncc1)[C@@H](C)CN([C@H](C)CO)S2(=O)=O	T cruzi growth-1 110 | T cruzi growth-2 97 | T cruzi growth-3 inactive | NIH3T3 tox inactive | NIH3T3 tox 2 37
COc1ccc(S(=O)(=O)N2CC[C@@H]3[C@H]2c2cc(-c4ccccc4F)ccc2N(C)[C@H]3CO)cc1	none (no result: IDH1 R132H inh)
CCCN(C)C[C@@H]1Oc2cc(C#Cc3ccc(OC)cc3)ccc2S(=O)(=O)N([C@@H](C)CO)C[C@@H]1C	T cruzi growth-1 inconclusive, Pf Dd2 inh -85 | T cruzi growth-2 110 | T cruzi growth-3 inactive | NIH3T3 tox 43 | NIH3T3 tox 2 104
COc1ccc(C#Cc2ccc3c(c2)[C@@H]2[C@@H](CCN2C(=O)c2cccc(F)c2)[C@@H](CO)N3)cc1	T cruzi growth-1 102.2 (no result: IDH1 R132H inh) | T cruzi growth-2 108.1 | T cruzi growth-3 inactive | NIH3T3 tox inactive | NIH3T3 tox 2 25.8
C[C@H](CO)N1C[C@H](C)[C@@H](CN(C)Cc2ccccc2)Oc2ccc(NS(=O)(=O)c3ccccc3)cc2CC1=O	none
O=C(Nc1cc(F)ccc1F)N1CCCCN2[C@@H](CO)[C@@H](c3ccc(-c4cccnc4)cc3)[C@@H]2C1	none (no result: IDH1 R132H inh)
